According to ChEMBL document CHEMBL1781959, “Synthesis and in vitro antitumor activity of substituted quinazoline and quinoxaline derivatives: search for anticancer agent” (Eur J Med Chem, 2011):

Legend:
[1] = tested on: U-251; experiment: Growth inhibition of human U251 cells after 48 hrs by SRB assay; type: functional; details: U-251, 48 h
Outline: (§1)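 NCI-60 panel cells grown in RPMI 1640 with 5% FBS and 2 mM L-glutamine, then seeded at 5000–40,000 cells/well by doubling time and preincubated for 24 h. Compound in DMSO was tested either at 10^-5 M alone or at 0.01–100 μM in five doses, for 48 h at 37 °C. Cells were fixed with cold TCA (10% final), stained with SRB, and read at 515 nm. GI50 was taken from % growth relative to time-zero and control wells.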

[2] = tested on: SNB-19; experiment: Growth inhibition of human SNB19 cells after 48 hrs by SRB assay; type: functional; details: SNB-19, 48 h; outline: as §1
[3] = tested on: A498; experiment: Growth inhibition of human A498 cells after 48 hrs by SRB assay; type: functional; details: A498, 48 h
Outline: (§2)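 NCI 60-panel five-dose assay at 0.01, 0.1, 1, 10 and 100 μM. Cells in RPMI 1640 with 5% FBS and 2 mM L-glutamine, preincubated 24 h, with time-zero plates TCA-fixed. Drug exposure 48 h at 37 °C. Read by SRB staining at 515 nm. GI50 is the concentration where [(Ti−Tz)/(C−Tz)]×100 = 50, taken from log concentration versus % growth curves.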

[4] = tested on: MCF7; experiment: Cytotoxicity against human MCF7 cells after 48 hrs by SRB assay; type: cell-based; details: mcf7, 48 h
Outline: (§3)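 NCI-60 five-dose screen in RPMI 1640 with 5% FBS and 2 mM L-glutamine; 5000–40,000 cells/well, 24 h pre-incubation. DMSO stocks diluted to 0.01, 0.1, 1, 10 and 100 μM final; 48 h at 37 °C, 5% CO2. Fixed with TCA (10% final adherent, 16% suspension), stained with 0.4% SRB, A515. GI50, TGI and LC50 taken from time-zero, control and test absorbances.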

[5] = tested on: NCI-H460; experiment: Growth inhibition of human NCI-H460 cells after 48 hrs by SRB assay; type: functional; details: NCI-H460, 48 h; outline: as §2
[6] = tested on: 786-0; experiment: Growth inhibition of human 786-0 cells after 48 hrs by SRB assay; type: functional; details: 786-0, 48 h; outline: as §2
[7] = tested on: CAKI-1; experiment: Cytotoxicity against human Caki1 cells after 48 hrs by SRB assay; type: cell-based; details: caki-1, 48 h; outline: as §3
[8] = tested on: TK-10; experiment: Growth inhibition of human TK10 cells after 48 hrs by SRB assay; type: functional; details: TK-10, 48 h; outline: as §1
[9] = tested on: UACC-62; experiment: Cytotoxicity against human UACC62 cells after 48 hrs by SRB assay; type: cell-based; details: uacc-62, 48 h
Outline: (§4)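 NCI-60 five-dose screen. Cells grown in RPMI 1640 with 5% FBS and 2 mM L-glutamine and pre-incubated 24 h; a time-zero plate is TCA-fixed. Drug added at 0.01, 0.1, 1, 10 and 100 µM (DMSO stock) for 48 h at 37 °C, 5% CO2. Fixed with cold TCA (10% final for adherent, 16% for suspension cells), stained with 0.4% SRB, A515. GI50, TGI and LC50 taken from dose-response curves.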

[10] = tested on: HCC 2998; experiment: Growth inhibition of human HCC2998 cells after 48 hrs by SRB assay; type: functional; details: HCC 2998, 48 h; outline: as §2
[11] = tested on: UO-31; experiment: Growth inhibition of human UO31 cells after 48 hrs by SRB assay; type: functional; details: UO-31, 48 h; outline: as §1
[12] = tested on: EKVX; experiment: Growth inhibition of human EKVX cells after 48 hrs by SRB assay; type: functional; outline: as §2
[13] = tested on: EKVX; experiment: Cytotoxicity against human EKVX cells after 48 hrs by SRB assay; type: cell-based; outline: as §3
[14] = tested on: HCT-15; experiment: Cytotoxicity against human HCT15 cells after 48 hrs by SRB assay; type: cell-based; details: hct-15, 48 h; outline: as §3
[15] = tested on: OVCAR-5; experiment: Cytotoxicity against human OVCAR5 cells after 48 hrs by SRB assay; type: cell-based; details: ovcar-5, 48 h; outline: as §3
[16] = tested on: NCI-H226; experiment: Growth inhibition of human NCI-H226 cells after 48 hrs by SRB assay; type: functional; details: NCI-H226, 48 h; outline: as §2
[17] = tested on: MDA-MB-435; experiment: Cytotoxicity against human MDA-MB-435 cells after 48 hrs by SRB assay; type: cell-based; details: mda-mb-435, 48 h; outline: as §3
[18] = tested on: SK-MEL-5; experiment: Cytotoxicity against human SK-MEL-5 cells after 48 hrs by SRB assay; type: cell-based; details: sk-mel-5, 48 h; outline: as §3
[19] = tested on: K562; experiment: Growth inhibition of human K562 cells after 48 hrs by SRB assay; type: functional; details: K562, 48 h; outline: as §2
[20] = tested on: SK-OV-3; experiment: Cytotoxicity against human SKOV3 cells after 48 hrs by SRB assay; type: cell-based; details: sk-ov-3, 48 h; outline: as §3
[21] = tested on: RXF 393; experiment: Cytotoxicity against human RXF393 cells after 48 hrs by SRB assay; type: cell-based; details: rxf 393, 48 h; outline: as §3
[22] = tested on: Malme-3M; experiment: Cytotoxicity against human MALME-3M cells after 48 hrs by SRB assay; type: cell-based; outline: as §3
[23] = tested on: NCI-H23; experiment: Cytotoxicity against human NCI-H23 cells after 48 hrs by SRB assay; type: cell-based; details: nci-h23, 48 h; outline: as §3
[24] = tested on: SN12C; experiment: Cytotoxicity against human SN12C cells after 48 hrs by SRB assay; type: cell-based; outline: as §3
[25] = tested on: SK-MEL-2; experiment: Cytotoxicity against human SK-MEL-2 cells after 48 hrs by SRB assay; type: cell-based; details: sk-mel-2, 48 h; outline: as §3
[26] = tested on: MDA-MB-435; experiment: Growth inhibition of human MDA-MB-435 cells after 48 hrs by SRB assay; type: functional; details: MDA-MB-435, 48 h; outline: as §2
[27] = tested on: SNB-19; experiment: Cytotoxicity against human SNB19 cells after 48 hrs by SRB assay; type: cell-based; details: snb-19, 48 h; outline: as §4
[28] = tested on: NCI-H522; experiment: Growth inhibition of human NCI-H522 cells after 48 hrs by SRB assay; type: functional; details: NCI-H522, 48 h; outline: as §2
[29] = tested on: PC-3; experiment: Cytotoxicity against human PC3 cells after 48 hrs by SRB assay; type: cell-based; details: pc-3, 48 h; outline: as §3
[30] = tested on: IGROV-1; experiment: Growth inhibition of human IGROV1 cells after 48 hrs by SRB assay; type: functional; details: IGROV-1, 48 h; outline: as §2
[31] = tested on: BT-549; experiment: Cytotoxicity against human BT549 cells after 48 hrs by SRB assay; type: cell-based; details: bt-549, 48 h; outline: as §3
[32] = tested on: OVCAR-4; experiment: Growth inhibition of human OVCAR4 cells after 48 hrs by SRB assay; type: functional; details: OVCAR-4, 48 h; outline: as §2
[33] = Cytotoxicity against human Hs 578T cells after 48 hrs by SRB assay; type: cell-based; outline: as §3
[34] = tested on: ACHN; experiment: Cytotoxicity against human ACHN cells after 48 hrs by SRB assay; type: cell-based; outline: as §3
[35] = tested on: OVCAR-3; experiment: Cytotoxicity against human OVCAR3 cells after 48 hrs by SRB assay; type: cell-based; details: ovcar-3, 48 h; outline: as §3
[36] = tested on: NCI-H322M; experiment: Growth inhibition of human NCI-H322M cells after 48 hrs by SRB assay; type: functional; outline: as §2

In the case of `O=c1c2ccccc2nc(-c2ccco2)n1/N=C/c1ccccc1Cl`, the GI50 [1] is reported as 4.12 µM, the TGI [1] is reported as 32.3 µM and the GI50 [2] is reported as 6.34 µM. It also gave a TGI [2] of 12.8 µM, a GI50 [3] of 5.76 µM and a TGI [3] of 16.7 µM. The LC50 [4] was over 100 µM, the GI50 [5] was 3.45 µM and the TGI [5] was 8.41 µM. The GI50 [6] was 3.94 µM, the TGI [6] was 14.9 µM and the LC50 [7] was over 100 µM. The GI50 [8] was 7.84 µM, the TGI [8] was over 100 µM and the LC50 [9] was over 100 µM. For the same compound, the GI50 [10] was 5.68 µM, the TGI [10] was over 100 µM and the GI50 [11] was 6.12 µM. It also gave a TGI [11] of over 100 µM, a GI50 [12] of 7.23 µM and a TGI [12] of over 100 µM. For the same compound, the LC50 [13] was over 100 µM, the LC50 [14] was over 100 µM and the LC50 [15] was over 100 µM. The GI50 [16] was 4.12 µM, the TGI [16] was over 100 µM and the LC50 [17] was over 100 µM. The LC50 [18] was over 100 µM, the GI50 [19] was over 100 µM and the TGI [19] was over 100 µM. The LC50 [20] was over 100 µM, the LC50 [21] was over 100 µM and the LC50 [22] was over 100 µM. It also gave an LC50 [23] of over 100 µM, an LC50 [24] of over 100 µM and an LC50 [25] of over 100 µM. The GI50 [26] was 8.23 µM, the TGI [26] was 17 µM and the LC50 [27] was over 100 µM. For the same compound, the GI50 [28] was 2.14 µM, the TGI [28] was 6.45 µM and the LC50 [29] was over 100 µM. For the same compound, the GI50 [30] was 6.12 µM, the TGI [30] was over 100 µM and the LC50 [31] was 72.4 µM. It also gave a GI50 [32] of 1.82 µM, a TGI [32] of 6.48 µM and an LC50 [33] of over 100 µM. The LC50 [34] was over 100 µM, the LC50 [35] was over 100 µM and the GI50 [36] was 4.11 µM. It also gave a TGI [36] of 76.9 µM.
